Assay results reported in PMC5109833 (Journal of medicinal chemistry, 2015).
Like-named read-outs stand apart in the source and are kept apart here. Peptide text beside a SMILES is read from it.

Experiments:
STAT6 (SH2 domain) = biological target: T1, STAT6 (SH2 domain) (Homo sapiens, UniProt P42226); experiment: Fluorescence polarization assay of affinity for STAT6; format: binding
T1 sequence (P42226 517-632 limits assumed): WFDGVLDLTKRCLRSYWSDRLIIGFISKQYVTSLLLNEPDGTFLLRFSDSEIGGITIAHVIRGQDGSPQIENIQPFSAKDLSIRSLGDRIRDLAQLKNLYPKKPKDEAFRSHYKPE

[1] = tested on: pSTAT6 in CD4+ T lymphocytes; format: cell-based; conditions: primary mouse CD4+ T lymphocytes, Figure S2
Procedure, shortened: (§1)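 CD4+ T cells magnetically sorted from C57BL/6J mice. Activated on plate-bound anti-CD3 and/or anti-CD28 with IL-2 or IL-4 for 15 min. Lysed in kinase lysis buffer with protease inhibitors, 10 mM NaF and 1 mM Na3VO4. Protein equalised by Bradford, then immunoblotted for phospho-STAT5 Tyr694/STAT5 or phospho-STAT6 Tyr641/STAT6.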

[2] = tested on: CCL26 (eotaxin-3) mRNA in Beas-2B cells; experiment: Inhibition of IL-13 stimulated CCL26; format: cell-based, human; conditions: IL-13, 100 nM
Procedure, shortened: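 Beas-2B cells plated at 4 × 10^5 cells/well and held overnight in complete medium, then serum-starved 2 h. Pretreated with test compound 2 h, then stimulated with IL-13 overnight in serum-free medium. RNA extracted with Trizol and reverse transcribed. CCL26 quantified relative to β-actin by TaqMan real-time PCR.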

[3] = tested on: pSTAT6 (Tyr641) in Beas-2B cells; conditions: IL-4 and IL-13 stimulated; cited from earlier work
[4] = tested on: pSTAT5 in CD4+ T lymphocytes; format: cell-based; conditions: primary mouse CD4+ T lymphocytes
Procedure, shortened: as §1

[5] = tested on: pSTAT6 (Tyr641) in Beas-2B cells; experiment: Inhibition of STAT6 Tyr641 phosphorylation in intact Beas-2B cells; format: cell-based, human; conditions: for pSTAT6 inhibition potency (in words): IL-4, Figure 4B
Procedure, shortened: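 Beas-2B cells seeded at 3.0 × 10^5 cells/well the day before. Prodrug added from DMSO stocks (5–10 μM stock) for 2 h, then IL-4 2 ng/mL for 1 h. Cells washed in cold PBS, lysed with PMSF, and protein measured by Lowry. 15–30 µg run on 10% SDS-PAGE and probed for pSTAT6 Tyr641 with ECL detection, then stripped and reprobed for total STAT6. Bands quantified densitometrically.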

Beas-2B cells = experiment: Beas-2B cell viability/proliferation, MTS assay, 72 h; format: cell-based, human; conditions: 72 h exposure
Procedure, shortened: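 Beas-2B cells seeded at 2000 cells/well. Test compound made as 10 mM DMSO stock, serially diluted in DMSO, and equal amounts of each dilution added. Incubation at 37 °C for 72 h. Medium then replaced with 1:5 MTS/PBS for a further 1 h. Viable cells estimated from optical density at 490 nm.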

pAkt in MDA-MB-468 cells = experiment: Inhibition of EGF-stimulated pAkt in MDA-MB-468 cells; format: cell-based, human; conditions: serum starved MDA-MB-468, EGF

CC(C)(C)[C@H](NC(=O)/C=C/c1ccc(OP(=O)(O)O)cc1)C(=O)N1CCC[C@H]1C(=O)N(c1ccccc1)c1ccc(I)cc1 [18a]
IC50 (STAT6 (SH2 domain)): 0.04 µM

CC[C@H](C)[C@H](NC(=O)[C@H](CC(C)C)NC(=O)[C@H](CC(=O)O)NC(=O)[C@H](CCC(N)=O)NC(=O)[C@H](Cc1ccccc1)NC(=O)[C@@H]1CCCN1C(=O)[C@H](CCCCN)NC(=O)[C@H](Cc1ccc(OP(=O)(O)O)cc1)NC(C)=O)C(N)=O [compound 1, Ac-pTyr-Lys-Pro-Phe-Gln-Asp-Leu-Ile-NH2] (HELM PEPTIDE1{[ac].[O=C([C@H](Cc1ccc(OP(=O)(O)O)cc1)N[*:1])[*:2]].K.P.F.Q.D.L.I.[am]}$$$$V2.0)
IC50 (STAT6 (SH2 domain)): 2 µM

CC(C)(C)C(=O)OCOP(=O)(OCOC(=O)C(C)(C)C)C(F)(F)c1ccc(/C=C/C(=O)N[C@H](C(=O)N2CCC[C@H]2C(=O)N(c2ccccc2)c2ccc(I)cc2)C(C)(C)C)cc1 [compound 17]
inhibition of IL-4 stimulated pSTAT6 [1]: relatively weak | inhibition of CCL26 mRNA expression at 100 nM [2]: > 50% | concentration giving significant inhibition of pSTAT6 [3]: ≥ 1 µM

C/C(=C\C(=O)N[C@H](C(=O)N1CCCC1/C=C/CCc1ccccc1)C(C)(C)C)c1ccc(OP(=O)(O)O)cc1 (stereo partly drawn) [compound 25]
IC50 (STAT6 (SH2 domain)): 0.5 µM

CC(C)(C)C(=O)OCOP(=O)(OCOC(=O)C(C)(C)C)C(F)(F)c1ccc(/C=C/C(=O)N[C@H](C(=O)N2CCC[C@H]2C(=O)N(c2ccccc2)c2ccccc2)C(C)(C)C)cc1 [compound 28]
inhibition of IL-2 mediated STAT5 phosphorylation [4]: robust inhibition | concentration giving complete inhibition of pSTAT6 ([5]; prodrug 2 h, IL-4 1 h): 500 nM | concentration giving significant inhibition of pSTAT6 ([5]; prodrug 2 h, IL-4 1 h): 100 nM | effect on cell viability at concentrations ≤1 µM (Beas-2B cells): did not affect viability

CN(C(=O)[C@@H]1CCCN1C(=O)[C@@H](NC(=O)/C=C/c1ccc(C(F)(F)P(=O)(OCOC(=O)C(C)(C)C)OCOC(=O)C(C)(C)C)cc1)C(C)(C)C)c1ccccc1 [compound 29]
inhibition of IL-2 mediated STAT5 phosphorylation [4]: robust inhibition | inhibition of pAkt at 5 µM (pAkt in MDA-MB-468 cells): mild inhibition | concentration giving nearly complete inhibition of pSTAT6 ([5]; prodrug 2 h, IL-4 1 h): 100 nM | concentration giving significant inhibition of pSTAT6 ([5]; prodrug 2 h, IL-4 1 h): 50 nM | effect on cell viability at concentrations ≤1 µM (Beas-2B cells): did not affect viability

CC(C)(C)C(=O)OCOP(=O)(OCOC(=O)C(C)(C)C)C(F)(F)c1ccc(/C=C/C(=O)N[C@H](C(=O)N2CCC[C@H]2C(=O)Nc2ccccc2)C(C)(C)C)cc1 [compound 30]
inhibition of IL-2 mediated STAT5 phosphorylation [4]: not an inhibitor of pSTAT5 | lowest concentration with potent inhibition of pAkt (pAkt in MDA-MB-468 cells): 100 nM | loss of pSTAT6 inhibition potency relative to 29 ([5]; IL-4): approximately 25 fold | cell viability (in words) (Beas-2B cells): the fraction of viable cells paralleled pSTAT6 inhibition

C/C(=C\C(=O)N[C@H](C(=O)N1CCC[C@H]1C(=O)N(C)c1ccccc1)C(C)(C)C)c1ccc(C(F)(F)P(=O)(OCOC(=O)C(C)(C)C)OCOC(=O)C(C)(C)C)cc1 [compound 31]
inhibition of IL-2 mediated STAT5 phosphorylation [4]: robust inhibition | inhibition of pAkt at 5 µM (pAkt in MDA-MB-468 cells): mild inhibition | pSTAT6 inhibition potency (in words) [5]: retains potency | cell viability (in words) (Beas-2B cells): nearly identical to that of 29 | inhibition of CCL26 mRNA expression at 100 nM [2]: > 50%

C/C(=C\C(=O)N[C@H](C(=O)N1CCC[C@H]1C(=O)N(C)C1CCCCC1)C(C)(C)C)c1ccc(C(F)(F)P(=O)(OCOC(=O)C(C)(C)C)OCOC(=O)C(C)(C)C)cc1 [compound 32]
inhibition of IL-2 mediated STAT5 phosphorylation [4]: robust inhibition | pSTAT6 inhibition potency (in words) [5]: high potency | cell viability (in words) (Beas-2B cells): nearly identical to that of 29
